Data: ChEMBL document CHEMBL1250555, “Anti-AIDS agents 84. Synthesis and anti-human immunodeficiency virus (HIV) activity of 2'-monomethyl-4-methyl- and 1'-thia-4-methyl-(3'R,4'R)-3',4'-di-O-(S)-camphanoyl-(+)-cis-khellactone (DCK) analogs” (Bioorg Med Chem, 2010)

How the values were obtained:
[1] = Therapeutic index, ratio of IC50 for human H9 cells to EC50 for HIV1 3B; format: cell-based; details: read-out: TI
Method in brief: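 Mock-infected H9 cells were run in parallel under the same conditions, and toxicity was measured by XTT. IC50 is the concentration toxic to 50% of the cells. TI = IC50/EC50, where EC50 is 50% suppression of HIV-1 IIIB replication measured by day-6 p24 antigen capture.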

[2] = target: Human immunodeficiency virus type 1 reverse transcriptase (Human immunodeficiency virus 1, UniProt Q72547); experiment: Inhibition of HIV1 DH012 reverse transcriptase by roche colorimetric assay
Method in brief: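 HIV-1 DH012 RT activity was measured across a range of test-compound concentrations using a colorimetric RT kit run per the manufacturer's protocol; IC50 taken as the inhibitory concentration.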

[3] = test system: Human immunodeficiency virus 1; experiment: Antiviral activity against HIV1 IIIB infected in human H9 cells after 6 days by p24 antigen capture assay; details: Human immunodeficiency virus 1, H9, 144 h
[4] = test system: Human immunodeficiency virus 1; experiment: Antiviral activity against HIV1 3B infected in human H9 cells assessed as inhibition of viral replication at up to 100 ug/mL after 6 hrs by p24 antigen based assay; format: functional, organism-based; details: in the assay text read “after 6 days” for “after 6 hrs”
Method in brief: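 H9 human T cells (3 × 10^5 cells/mL) infected with HIV-1 IIIB at 125 TCID50. Compounds dissolved in DMSO and screened at final 100, 20, 4 and 0.8 μg/mL, with further dilutions for actives. Medium was replaced on days 1 and 4 post-infection. On day 6 the supernatant p24 antigen was measured by capture assay. EC50 is the concentration suppressing replication by 50%.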

EC50 [4]	SMILES	selectivity ratio [1]	IC50 [2] [nM]	EC50 [3] [nM]
–	Cc1cc(=O)oc2c3c(ccc12)O[C@@H](C)[C@H](OC(=O)[C@]12CC[C@](C)(C(=O)O1)C2(C)C)[C@@H]3OC(=O)[C@]12CC[C@](C)(C(=O)O1)C2(C)C	> 706	6700	< 40
–	Cc1cc(=O)oc2c3c(ccc12)O[C@H](C)[C@@H](OC(=O)[C@]12CC[C@](C)(C(=O)O1)C2(C)C)[C@H]3OC(=O)[C@]12CC[C@](C)(C(=O)O1)C2(C)C	17.8	–	2260
–	Cc1cc(=O)oc2c3c(ccc12)[S+]([O-])[C@H](C)[C@H](OC(=O)[C@]12CC[C@](C)(C(=O)O1)C2(C)C)[C@@H]3OC(=O)[C@]12CC[C@](C)(C(=O)O1)C2(C)C (some centres undefined)	1.57	–	24400
–	Cc1cc(=O)oc2c3c(ccc12)S(=O)(=O)[C@@H](C)C(OC(=O)C12CCC(C)(C(=O)O1)C2(C)C)C3OC(=O)C12CCC(C)(C(=O)O1)C2(C)C (some centres undefined)	11.1	–	3370
–	Cc1cc(=O)oc2c3c(ccc12)SC[C@H](OC(=O)[C@]12CC[C@](C)(C(=O)O1)C2(C)C)[C@@H]3OC(=O)[C@]12CC[C@](C)(C(=O)O1)C2(C)C	40.6	–	990
–	Cc1cc(=O)oc2c3c(ccc12)S[C@H](C)[C@H](OC(=O)[C@]12CC[C@](C)(C(=O)O1)C2(C)C)[C@@H]3OC(=O)[C@]12CC[C@](C)(C(=O)O1)C2(C)C	31.1	–	1260
–	Cc1cc(=O)oc2c3c(ccc12)OC[C@H](OC(=O)[C@]12CC[C@](C)(C(=O)O1)C2(C)C)[C@@H]3OC(=O)[C@]12CC[C@](C)(C(=O)O1)C2(C)C	2.54	–	16200
Not Active	Cc1cc(=O)oc2c3c(ccc12)S[C@H](C)[C@@H](OC(=O)[C@]12CC[C@](C)(C(=O)O1)C2(C)C)[C@H]3OC(=O)[C@]12CC[C@](C)(C(=O)O1)C2(C)C	–	–	–
–	Cc1cn([C@H]2C[C@H](N=[N+]=[N-])[C@@H](CO)O2)c(=O)[nH]c1=O [ZIDOVUDINE]	–	–	10
–	Cc1cc(=O)oc2c3c(ccc12)S[C@@H](C)[C@@H](OC(=O)[C@]12CC[C@](C)(C(=O)O1)C2(C)C)[C@H]3OC(=O)[C@]12CC[C@](C)(C(=O)O1)C2(C)C	> 1000	–	< 39
–	Cc1cc(=O)oc2c3c(ccc12)OC(C)(C)[C@H](OC(=O)[C@]12CC[C@](C)(C(=O)O1)C2(C)C)[C@@H]3OC(=O)[C@]12CC[C@](C)(C(=O)O1)C2(C)C	301	10400	126
Not Active	Cc1cc(=O)oc2c3c(ccc12)[S+]([O-])[C@@H](C)C(OC(=O)C12CCC(C)(C(=O)O1)C2(C)C)C3OC(=O)C12CCC(C)(C(=O)O1)C2(C)C (some centres undefined)	–	–	–
Not Active	Cc1cc(=O)oc2c3c(ccc12)O[C@H](C)[C@H](OC(=O)[C@]12CC[C@](C)(C(=O)O1)C2(C)C)[C@@H]3OC(=O)[C@]12CC[C@](C)(C(=O)O1)C2(C)C	–	–	–
